Assay [1] concerns DNA methylation, H3K9 methylation, H3K4 methylation. As to conditions: ref [4]; cited from earlier work.
Another assay concerns the target G9a catalytic SET domain (Homo sapiens, UniProt Q96KQ7). Put plainly: In vitro methylation assay with G9a catalytic SET domain. The conditions noted are these: [methyl-3H]AdoMet, 30 °C, 8 min, pH 8.5, SDS–PAGE and fluorography. Format: biochemical. The method in brief: (§1)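 E. coli-expressed hG9a or hGLP SET domain (1.6 μM) was incubated with 13.0 μM substrate (mDnmt3a N-terminal fragments or other GST-tagged proteins) and 2.8 μM [methyl-3H]AdoMet in 20 mM Tris–HCl pH 8.5 at 30 °C for 8 min. Products were resolved by SDS–PAGE and detected by fluorography/autoradiography.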

The target of the next assay is GLP catalytic SET domain (Homo sapiens, UniProt Q9H9B1). Description: In vitro methylation assay with GLP catalytic SET domain. It counts as biochemical. The conditions noted are these: [methyl-3H]AdoMet, SDS–PAGE and fluorography / autoradiogram. The method in brief:
as §1

A further assay addresses T1, MPP8 chromodomain (Homo sapiens, UniProt Q99549).
T1 sequence (Q99549 59-118 limits assumed): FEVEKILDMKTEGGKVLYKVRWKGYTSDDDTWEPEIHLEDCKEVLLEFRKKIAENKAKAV
Description: Co-crystal structure MPP8 chromodomain–hDNMT3AK47me2 peptide. It counts as binding.

Chain of GLP catalytic SET domain (Q9H9B1 1126-1243 limits assumed): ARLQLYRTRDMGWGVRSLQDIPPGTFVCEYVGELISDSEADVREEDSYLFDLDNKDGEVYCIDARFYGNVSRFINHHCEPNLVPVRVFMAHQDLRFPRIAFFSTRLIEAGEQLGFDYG
Chain of G9a catalytic SET domain (Q96KQ7 1038-1155 limits assumed): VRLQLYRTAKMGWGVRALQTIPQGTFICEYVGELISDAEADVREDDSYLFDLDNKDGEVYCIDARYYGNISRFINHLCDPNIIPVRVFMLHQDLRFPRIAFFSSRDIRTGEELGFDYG

As for `Nc1ncn([C@H]2C[C@H](O)[C@@H](CO)O2)c(=O)n1` [5-aza-2′-deoxycytidine], the “effect on DNA, H3K9 and H3K4 methylation” value in assay [1] was “leads to depletion of DNA methylation and of H3K9 methylation, and a corresponding increase in H3K4 methylation”.
“Dnmt3a-N: N-terminal fragment of mouse Dnmt3a (residues 1–274)”: the “methylation by G9a” value with G9a catalytic SET domain is “methylate the N-terminal fragment of Dnmt3a”. The “methylation by GLP” value with GLP catalytic SET domain is on record as “methylate the N-terminal fragment of Dnmt3a”.
Take YEPSTTARKVGRPGR [hDNMT3AK47me2]: the “pairwise root-mean-square-deviation to MPP8-H3K9me3 structure” value on MPP8 chromodomain (54 pairs of main-chain atoms, vs PDB 3QO2) is recorded as ~ 0.6 Å. In addition, the “binding mode in MPP8 chromodomain” value on MPP8 chromodomain (crystal structure (3SVM)) is “bound in an extended conformation in an acidic cleft of the chromodomain”.
“hDNMT3A K47R (residues 1–223): K47R substitution in hDNMT3A N-terminal domain”: the “methylation by GLP” value with GLP catalytic SET domain is given as “eliminates methylation”.
As to “hDNMT3A residues 1–94: GST-tagged hDNMT3A N-terminal fragment”, the “methylation by GLP” value with GLP catalytic SET domain is recorded as “are methylated”.
With “hDNMT3A residues 1–223: GST-tagged hDNMT3A N-terminal fragment”, in the assay with GLP catalytic SET domain, the “methylation by GLP” value was “are methylated”.

(Values after PMC3286832 (Nature Communications, 2011).)
